Data taken from ChEMBL document CHEMBL1127442, “Triazolinone biphenylsulfonamide derivatives as orally active angiotensin II antagonists with potent AT1 receptor affinity and enhanced AT2 affinity” (J Med Chem, 1994).

Legend:
[1] = target: T1, Type-2 angiotensin II receptor (Rattus norvegicus, UniProt P35351); assay: In vitro inhibitory activity against angiotensin II rat midbrain AT2 receptor using radioligand [125I]-Sar Ile-AII
T1 sequence (P35351 whole entry): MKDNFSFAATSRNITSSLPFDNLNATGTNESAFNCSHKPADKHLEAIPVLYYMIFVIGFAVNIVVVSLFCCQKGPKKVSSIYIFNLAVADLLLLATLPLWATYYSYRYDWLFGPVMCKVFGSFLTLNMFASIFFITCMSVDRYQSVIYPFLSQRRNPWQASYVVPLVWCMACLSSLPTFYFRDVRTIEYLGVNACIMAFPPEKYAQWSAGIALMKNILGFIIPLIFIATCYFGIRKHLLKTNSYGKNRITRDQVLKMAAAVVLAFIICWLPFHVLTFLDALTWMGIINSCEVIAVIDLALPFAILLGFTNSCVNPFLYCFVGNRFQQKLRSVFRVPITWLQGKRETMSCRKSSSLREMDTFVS
In short: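 Dithiothreitol ([…]) was added to the assay mixture to abolish residual AT1 binding. Tubes were run in duplicate, and IC50 came from nonlinear regression of displacement curves.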

[2] = target: T2, Type-1 angiotensin II receptor (Oryctolagus cuniculus, UniProt P34976); assay: In vitro inhibitory activity against angiotensin II rabbit aorta AT1 receptor using radioligand [125I]-Sar Ile-AII; format: tissue-based
T2 sequence (P34976 whole entry): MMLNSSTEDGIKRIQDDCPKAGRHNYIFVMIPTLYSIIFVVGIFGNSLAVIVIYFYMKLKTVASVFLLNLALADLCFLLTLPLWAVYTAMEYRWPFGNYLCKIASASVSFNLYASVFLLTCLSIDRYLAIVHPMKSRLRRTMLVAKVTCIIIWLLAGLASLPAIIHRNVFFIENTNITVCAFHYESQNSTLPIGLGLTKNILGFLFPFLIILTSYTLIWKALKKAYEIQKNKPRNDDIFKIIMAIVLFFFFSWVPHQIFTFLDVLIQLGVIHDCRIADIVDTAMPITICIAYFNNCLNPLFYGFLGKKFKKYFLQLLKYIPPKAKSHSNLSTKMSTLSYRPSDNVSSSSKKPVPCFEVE

IC50 [1]	IC50 [2]	SMILES
100 nM	1.3 nM	CCCCc1nn(-c2ccccc2C(F)(F)F)c(=O)n1Cc1ccc(-c2ccccc2S(=O)(=O)NC(=O)CCCCCN)cc1
300 nM	1.1 nM	CCCCc1nn(-c2ccccc2C(F)(F)F)c(=O)n1Cc1ccc(-c2ccccc2S(=O)(=O)NC(=O)NC(C)C)cc1
160 nM	1.3 nM	CCCCc1nn(-c2ccccc2C(F)(F)F)c(=O)n1Cc1ccc(-c2ccccc2S(=O)(=O)NC(=O)C(C)(C)C)cc1
130 nM	3.3 nM	CCCCc1nn(-c2ccccc2C(F)(F)F)c(=O)n1Cc1ccc(-c2ccccc2S(=O)(=O)NC(=O)C2C(C)(C)C2(C)C)cc1
520 nM	13 nM	CCCc1nn(-c2ccccc2C(F)(F)F)c(=O)n1Cc1ccc(-c2ccccc2S(=O)(=O)NC(=O)c2ccccc2)cc1
35 nM	1.1 nM	CCCCc1nn(-c2ccccc2C(F)(F)F)c(=O)n1Cc1ccc(-c2ccccc2S(=O)(=O)NC(=O)c2ocnc2C)cc1
270 nM	0.3 nM	CCCCc1nn(-c2ccccc2C(F)(F)F)c(=O)n1Cc1ccc(-c2ccccc2S(=O)(=O)NC(=O)C2CCCCCC2)cc1
590 nM	1.4 nM	CCCCc1nn(-c2ccccc2Cl)c(=O)n1Cc1ccc(-c2ccccc2S(=O)(=O)NC(=O)c2ccccc2)cc1
100 nM	0.39 nM	CCCCc1nn(-c2ccccc2C(F)(F)F)c(=O)n1Cc1ccc(-c2ccccc2S(=O)(=O)NC(=O)C2CC3CCC2C3)cc1 (stereo not given)
500 nM	1.6 nM	CCCCc1nn(-c2ccccc2C(F)(F)F)c(=O)n1Cc1ccc(-c2ccccc2S(=O)(=O)NC(=O)c2cccn2C)cc1
160 nM	0.15 nM	CCCCc1nn(-c2ccccc2C(F)(F)F)c(=O)n1Cc1ccc(-c2ccccc2S(=O)(=O)NC(=O)C2CCCCC2)cc1
87 nM	2.6 nM	CCCCc1nn(-c2ccccc2C(F)(F)F)c(=O)n1Cc1ccc(-c2ccccc2S(=O)(=O)NC(=O)c2cc(Cl)sc2Cl)cc1
26 nM	0.48 nM	CCCCc1nn(-c2ccccc2C(F)(F)F)c(=O)n1Cc1ccc(-c2ccccc2S(=O)(=O)NC(=O)c2cc(Cl)ccc2Cl)cc1
150 nM	0.4 nM	CCCCc1nn(-c2ccccc2C(F)(F)F)c(=O)n1Cc1ccc(-c2ccccc2S(=O)(=O)NC(=O)c2ccc(C)o2)cc1
380 nM	0.75 nM	CCCCc1nn(-c2ccccc2C(F)(F)F)c(=O)n1Cc1ccc(-c2ccccc2S(=O)(=O)NC(=O)COCC)cc1
240 nM	1.6 nM	CCCCc1nn(-c2ccccc2C(F)(F)F)c(=O)n1Cc1ccc(-c2ccccc2S(=O)(=O)NC(=O)Cc2ccccc2)cc1
35 nM	0.35 nM	CCCCc1nn(-c2ccccc2C(F)(F)F)c(=O)n1Cc1ccc(-c2ccccc2S(=O)(=O)NC(=O)C2SCCS2)cc1
3600 nM	0.16 nM	CCCCc1nn(-c2ccccc2C(F)(F)F)c(=O)n1Cc1ccc(-c2ccccc2S(=O)(=O)NS(=O)(=O)C(C)C)cc1
320 nM	2.8 nM	CCCCc1nn(-c2ccccc2C(F)(F)F)c(=O)n1Cc1ccc(-c2ccccc2S(=O)(=O)NC(=O)C(c2ccccc2)c2ccccc2)cc1
400 nM	0.8 nM	CCCCc1nn(-c2ccccc2C(F)(F)F)c(=O)n1Cc1ccc(-c2ccccc2S(=O)(=O)NC(=O)C(F)(F)F)cc1
6500 nM	21 nM	CCCCc1nn(-c2ccccc2C(F)(F)F)c(=O)n1Cc1ccc(-c2ccccc2S(=O)(=O)NC(=O)c2cc(OC)c(OC)c(OC)c2)cc1
5500 nM	1.8 nM	CCCCc1nn(-c2ccccc2C(F)(F)F)c(=O)n1Cc1ccc(-c2ccccc2NS(=O)(=O)C(F)(F)F)cc1

IC50 [1]	IC50 [2]	SMILES
170 nM	0.4 nM	CCCCc1nn(-c2ccccc2C(F)(F)F)c(=O)n1Cc1ccc(-c2ccccc2S(=O)(=O)NC(=O)c2ccc(Br)o2)cc1
> 50000 nM	–	CCCCc1nc(Cl)c(C(=O)O)n1Cc1ccc(-c2ccccc2-c2nn[nH]n2)cc1 [CARBOXYLIC ACID METABOLITE]
190 nM	0.59 nM	CCCCOC(=O)NS(=O)(=O)c1ccccc1-c1ccc(Cn2c(CCCC)nn(-c3ccccc3C(F)(F)F)c2=O)cc1
310 nM	1 nM	CCCCc1nn(-c2ccccc2C(F)(F)F)c(=O)n1Cc1ccc(-c2ccccc2S(=O)(=O)NC(=O)c2cc(C)oc2C)cc1
130 nM	2.6 nM	CCCCc1nn(-c2ccccc2C(F)(F)F)c(=O)n1Cc1ccc(-c2ccccc2S(=O)(=O)NC(=O)NC(C)(C)C)cc1
190 nM	0.82 nM	CCCCc1nn(-c2ccccc2C(F)(F)F)c(=O)n1Cc1ccc(-c2ccccc2S(=O)(=O)NC(=O)c2ccccc2Cc2ccccc2)cc1
11000 nM	–	CCCCc1nn(-c2ccccc2Cl)c(=O)n1Cc1ccc(-c2ccccc2S(=O)(=O)NC(C)(C)C)cc1
720 nM	1.2 nM	CCCCc1nn(-c2ccccc2C(F)(F)F)c(=O)n1Cc1ccc(-c2ccccc2S(=O)(=O)NC(=O)CCC2CCCC2)cc1
280 nM	2.8 nM	CCCCc1nn(-c2ccccc2C(F)(F)F)c(=O)n1Cc1ccc(-c2ccccc2S(=O)(=O)NC(=O)C2CCOC2)cc1 (stereo not given)
700 nM	5.2 nM	CCCCc1nn(-c2ccccc2C(F)(F)F)c(=O)n1Cc1ccc(-c2ccccc2S(=O)(=O)Nc2nc3ccccc3o2)cc1
23000 nM	0.78 nM	CCCCc1nn(-c2ccccc2C(F)(F)F)c(=O)n1Cc1ccc(-c2ccccc2-c2nnn[nH]2)cc1
110 nM	3 nM	CCCCc1nn(-c2ccccc2C(F)(F)F)c(=O)n1Cc1ccc(-c2ccccc2S(=O)(=O)NC(=O)c2ccoc2C)cc1
270 nM	2 nM	CCCCc1nn(-c2ccccc2C(F)(F)F)c(=O)n1Cc1ccc(-c2ccccc2S(=O)(=O)NC(=O)CCOC)cc1
24000 nM	820 nM	CCCCc1nn(-c2ccccc2Cl)c(=O)n1Cc1ccc(-c2ccccc2S(N)(=O)=O)cc1
700 nM	3.9 nM	CCCCc1nn(-c2ccccc2C(F)(F)F)c(=O)n1Cc1ccc(-c2ccccc2S(=O)(=O)NC(=O)c2ccoc2)cc1
500 nM	0.74 nM	CCCCc1nn(-c2ccccc2C(F)(F)F)c(=O)n1Cc1ccc(-c2ccccc2S(=O)(=O)NC(=O)c2ccc(OC)cc2)cc1
25 nM	0.19 nM	CCCCc1nn(-c2ccccc2C(F)(F)F)c(=O)n1Cc1ccc(-c2ccccc2S(=O)(=O)NC(=O)c2occ(Cl)c2Cl)cc1
430 nM	0.31 nM	CCCCc1nn(-c2ccccc2C(F)(F)F)c(=O)n1Cc1ccc(-c2ccccc2S(=O)(=O)NC(=O)c2cc3ccccc3s2)cc1
120 nM	0.56 nM	CCCCc1nn(-c2ccccc2C(F)(F)F)c(=O)n1Cc1ccc(-c2ccccc2S(=O)(=O)NC(=O)C2CC2C)cc1 (stereo not given)
410 nM	18 nM	CCCc1nn(-c2ccccc2C(F)(F)F)c(=O)n1Cc1ccc(-c2ccccc2S(=O)(=O)NC(=O)C2CC2)cc1
> 1000 nM	–	CCCCc1nn(-c2ccccc2Cl)c(=O)n1Cc1ccc(-c2ccccc2S(=O)(=O)NC(C)=O)cc1
450 nM	–	CCCCc1nn(-c2ccccc2Cl)c(=O)n1Cc1ccc(-c2ccccc2S(=O)(=O)NC(=O)C(F)(F)F)cc1

SMILES	IC50 [1]	IC50 [2]
CCCCc1nn(-c2ccccc2C(F)(F)F)c(=O)n1Cc1ccc(-c2ccccc2S(=O)(=O)NC(=O)c2cc3ccccc3o2)cc1.CCOCC	–	0.17 nM
